Data on 25 molecules can be found in ChEMBL document CHEMBL4811241, “Revisiting Pyrazolo[3,4-d]pyrimidine Nucleosides as Anti-Trypanosoma cruzi and Antileishmanial Agents” (J Med Chem, 2021).

Data set [1] deals with Trypanosoma cruzi. Description: Antitrypanosomal activity against nifurtimox-sensitive Trypanosoma cruzi Tulahuen CL2 infected in human MRC-5 SV2 cells assessed as inhibition of parasite growth measured after 7 days by spectrophotometric analysis. To be noted: Tulahuen CL2, MRC-5 SV2, 168 h. Type of data set: functional, organism-based.
Data set [2] in a line: Cytotoxicity against human MRC-5 SV2 cells assessed as reduction in cell growth measured after 3 days by resazurin dye based fluorometric analysis. The note with it: time 3 day.
The test system of data set [3] is Leishmania infantum. Briefly: Antileishmanial activity against amastigote form of Leishmania infantum MHOM/MA(BE)/67 infected in Swiss mouse peritoneal macrophages assessed as reduction in parasite growth treated at 2 hrs post-infection and measured after 5 days by Giemsa staining based microscopic analysis. Type of data set: functional, organism-based. The note with it: MHOM/MA(BE)/67, Peritoneal macrophage. In short, it runs like this:
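Swiss mouse peritoneal macrophages, harvested after 2-day potato-starch stimulation, infected 48 h after plating; compounds added 2 h post-infection.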

A short description of data set [4]: Cytotoxicity against Swiss mouse peritoneal macrophages assessed as cell detachment, lysis and granulation measured after 5 days by microscopic analysis. Type of data set: cell-based, Peritoneal macrophage. The note with it: time 5 day. The method in brief: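 Scored within the Leishmania macrophage assay over 5 days: detachment, lysis and granulation judged semi-quantitatively by microscopy across at least 500 cells. CC50 derived from % reduction in normal cells versus untreated wells.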

The nature of data set [5]: Selectivity index, ratio of CC50 for Swiss mouse peritoneal macrophages to IC50 for antileishmanial activity against amastigote form of Leishmania infantum MHOM/MA(BE)/67 infected in Swiss mouse peritoneal macrophages. In kind it is toxicity. The note with it: read-out: Ratio CC50/IC50. The method in brief: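 Ratio of macrophage CC50 to L. infantum amastigote IC50, both taken from the same 5-day macrophage assay.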

Data set [6] in a line: Selectivity index, ratio of CC50 for human MRC-5 SV2 cells to IC50 for antitrypanosomal activity against nifurtimox-sensitive Trypanosoma cruzi Tulahuen CL2 infected in human MRC-5 SV2 cells. Type of data set: toxicity, cell-based. To be noted: read-out: Ratio CC50/IC50. In short, it runs like this:
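Ratio of MRC-5SV2 CC50 (3-day resazurin assay) to IC50 against T. cruzi amastigotes in MRC-5SV2 cells (7-day CPRG assay).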

As to `Nc1ncnc2c1c(Br)nn2[C@@H]1O[C@H](CO)[C@@H](F)[C@H]1O`, the IC50 in data set [1] came to 1.06 µM; in data set [3] it was 0.08 µM. For the same molecule, the CC50 at 72 h in data set [2] is 0.23 µM. In addition, the CC50 at 120 h in data set [4] amounted to 0.13 µM. For the same molecule, the selectivity ratio in data set [5] worked out at 1.

On to `Cc1csc(-c2nn([C@@H]3O[C@H](CO)[C@@H](O)[C@H]3O)c3ncnc(N)c23)c1`, for which the values for the IC50 in data set [1] and in data set [3] were 32 µM and over 64 µM, respectively. For the same molecule, the CC50 at 72 h in data set [2] is over 64 µM. Further, in data set [6], the selectivity ratio was over 2. The CC50 at 120 h in data set [4] is over 64 µM.

Regarding `Nc1ncnc2c1c(Oc1ccccc1)nn2[C@@H]1O[C@H](CO)[C@@H](O)[C@H]1O`, the IC50 was over 64 µM in data set [1] and 32 µM in data set [3]. The CC50 at 72 h in data set [2] was over 64 µM. Moreover, the CC50 at 120 h in data set [4] was over 64 µM. The selectivity ratio in data set [5] was over 2.

Take `Nc1ncnc2c1c(-c1ccc(F)cc1)nn2[C@@H]1O[C@H](CO)[C@@H](O)[C@H]1O`: the IC50 in data set [1] was 3.36 µM; in data set [3] it was over 64 µM. Moreover, the CC50 at 72 h in data set [2] was over 64 µM. The selectivity ratio in data set [6] is over 19. The CC50 at 120 h in data set [4] is over 64 µM.

As for `Nc1ncnc2c1c(-c1ccc(Cl)cc1)nn2[C@@H]1O[C@H](CO)C[C@H]1O`, the results for the IC50 in data set [1] and in data set [3] were 1.04 µM and over 64 µM, respectively. Also, the CC50 at 72 h in data set [2] is over 64 µM. For the same molecule, in data set [6], the selectivity ratio is over 61. The CC50 at 120 h in data set [4] was over 64 µM.

On to `CNc1nn([C@@H]2O[C@H](CO)[C@@H](O)[C@H]2O)c2ncnc(N)c12`, for which the IC50 was over 64 µM in data set [1] and 50.8 µM in data set [3]. The CC50 at 72 h in data set [2] is over 64 µM. Further, the CC50 at 120 h in data set [4] is over 64 µM. The selectivity ratio in data set [5] is over 1.

Turning to `COc1cc(-c2nn([C@@H]3O[C@H](CO)[C@@H](O)[C@H]3O)c3ncnc(N)c23)ccc1Cl`, the IC50 was 1.14 µM in data set [1] and over 64 µM in data set [3]. Moreover, the CC50 at 72 h in data set [2] is over 64 µM. In addition, the selectivity ratio in data set [6] was over 56. Moreover, the CC50 at 120 h in data set [4] was over 64 µM.

For `Nc1ncnc2c1c(-c1ccc(Cl)c(C(F)(F)F)c1)nn2[C@@H]1O[C@H](CO)[C@@H](O)[C@H]1O`, the IC50 is 43.8 µM in data set [1] and over 64 µM in data set [3]. For the same molecule, in data set [2], the CC50 at 72 h was over 64 µM. In addition, the selectivity ratio in data set [6] is over 1. Besides, the CC50 at 120 h in data set [4] is over 64 µM.

As for `Nc1ncnc2c1c(-c1ccc(OC(F)(F)F)cc1)nn2[C@@H]1O[C@H](CO)[C@@H](O)[C@H]1O`, the IC50 is 15.6 µM in data set [1] and over 64 µM in data set [3]. Besides, the CC50 at 72 h in data set [2] was over 64 µM. The selectivity ratio in data set [6] is over 4. Further, in data set [4], the CC50 at 120 h was over 64 µM.

With `CCOc1cc(-c2nn([C@@H]3O[C@H](CO)[C@@H](O)[C@H]3O)c3ncnc(N)c23)ccc1Cl`, the IC50 in data set [1] is 45.3 µM; in data set [3] it was over 64 µM. The CC50 at 72 h in data set [2] was over 64 µM. For the same molecule, the selectivity ratio in data set [6] was over 1. Further, the CC50 at 120 h in data set [4] is over 64 µM.

Regarding `Nc1ncnc2c1c(-c1ccc(Cl)s1)nn2[C@@H]1O[C@H](CO)[C@@H](O)[C@H]1O`, the figures for the half-maximal inhibitory concentration (IC50) in data set [1] and in data set [3] were 2.56 µM and over 64 µM, respectively. Further, the CC50 at 72 h in data set [2] came out at 47.3 µM. Also, in data set [6], the selectivity ratio amounted to 14. In addition, the CC50 at 120 h in data set [4] was over 64 µM.

Regarding `COc1ccc(-c2nn([C@@H]3O[C@H](CO)[C@@H](O)[C@H]3O)c3ncnc(N)c23)cc1`, the IC50 is 18.2 µM in data set [1] and over 64 µM in data set [3]. Besides, the CC50 at 72 h in data set [2] is over 64 µM. For the same molecule, the selectivity ratio in data set [6] is over 4. Besides, in data set [4], the CC50 at 120 h was over 64 µM.

Consider `CC(C)c1nn([C@@H]2O[C@H](CO)[C@@H](O)[C@H]2O)c2ncnc(N)c12`, for which the IC50 in data set [1] and in data set [3] was over 64 µM throughout. Further, in data set [2], the CC50 at 72 h worked out at 10.6 µM. The selectivity ratio in data set [6] is under 1. Further, the CC50 at 120 h in data set [4] is over 64 µM.

Turning to `Nc1ncnc2c1c(-c1ccc(F)c(Cl)c1)nn2[C@@H]1O[C@H](CO)[C@@H](O)[C@H]1O`, the IC50 in data set [1] was 4.66 µM; in data set [3], over 64 µM. The CC50 at 72 h in data set [2] was over 64 µM. Also, the selectivity ratio in data set [6] is over 14. The CC50 at 120 h in data set [4] is over 64 µM.

On to `Nc1ncnc2c1c(C(=O)Nc1ccccc1)nn2[C@@H]1O[C@H](CO)[C@@H](O)[C@H]1O`, for which the IC50 in data set [1] was over 64 µM; in data set [3] it was 32.5 µM. Further, the CC50 at 72 h in data set [2] was over 64 µM. Moreover, the CC50 at 120 h in data set [4] was 32 µM. Further, the selectivity ratio in data set [5] came to 1.

For the molecule `Nc1ncnc2c1c(-c1cc(F)c(Cl)c(F)c1)nn2[C@@H]1O[C@H](CO)[C@@H](O)[C@H]1O`, the figures for the IC50 in data set [1] and in data set [3] were 1.33 µM and over 64 µM, respectively. Besides, the cytotoxic concentration (CC50) at 72 h in data set [2] was over 64 µM. In data set [6], the selectivity ratio was over 17. Moreover, in data set [4], the CC50 at 120 h was over 64 µM.

For the molecule `Nc1ncnc2c1c(-c1ccccc1)nn2[C@@H]1O[C@H](CO)[C@@H](O)[C@H]1O`, the values for the IC50 in data set [1] and in data set [3] were 13.1 µM and over 64 µM, respectively. In addition, the CC50 at 72 h in data set [2] is over 64 µM. The selectivity ratio in data set [6] was over 5. In addition, the CC50 at 120 h in data set [4] was over 64 µM.

Consider `N#Cc1ccc(-c2nn([C@@H]3O[C@H](CO)[C@@H](O)[C@H]3O)c3ncnc(N)c23)cc1`, for which the results for the IC50 in data set [1] and in data set [3] were 32 µM and over 64 µM, respectively. In data set [2], the CC50 at 72 h was over 64 µM. The selectivity ratio in data set [6] was over 2. For the same molecule, in data set [4], the CC50 at 120 h is over 64 µM.

On to `Cn1cc(-c2nn([C@@H]3O[C@H](CO)[C@@H](O)[C@H]3O)c3ncnc(N)c23)cn1`, for which the IC50 in data set [1] is 45.3 µM; in data set [3] it was over 64 µM. Also, in data set [2], the CC50 at 72 h is over 64 µM. Moreover, in data set [6], the selectivity ratio was over 1. Besides, the CC50 at 120 h in data set [4] was over 64 µM.

For `C=Cc1nn([C@@H]2O[C@H](CO)[C@@H](O)[C@H]2O)c2ncnc(N)c12`, the IC50 in data set [1] was over 64 µM; in data set [3], 12.7 µM. The CC50 at 72 h in data set [2] was over 64 µM. Also, the CC50 at 120 h in data set [4] turned out to be 32 µM. Moreover, the selectivity ratio in data set [5] was 3.

Turning to `CNC(=O)c1nn([C@@H]2O[C@H](CO)[C@@H](O)[C@H]2O)c2ncnc(N)c12`, the IC50 in data set [1] is 4 µM; in data set [3], over 64 µM. In addition, the CC50 at 72 h in data set [2] was over 64 µM. Besides, the selectivity ratio in data set [6] stood at 16. Besides, the CC50 at 120 h in data set [4] is over 64 µM.

With `Nc1ncnc2c1c(C(F)(F)F)nn2[C@@H]1O[C@H](CO)[C@@H](O)[C@H]1O`, the IC50 in data set [1] was 27 µM; in data set [3], over 64 µM. For the same molecule, the CC50 at 72 h in data set [2] worked out at 13.3 µM. In addition, the selectivity ratio in data set [6] was under 1. Further, in data set [4], the CC50 at 120 h is over 64 µM.

Turning to `Cc1cc(Cl)ccc1-c1nn([C@@H]2O[C@H](CO)[C@@H](O)[C@H]2O)c2ncnc(N)c12`, the IC50 was 3.76 µM in data set [1] and over 64 µM in data set [3]. The CC50 at 72 h in data set [2] was over 64 µM. Further, in data set [6], the selectivity ratio is over 17. The CC50 at 120 h in data set [4] was over 64 µM.

`Nc1ncnc2c1c(-c1ccc([N+](=O)[O-])cc1)nn2[C@@H]1O[C@H](CO)[C@@H](O)[C@H]1O`: the figures for the IC50 in data set [1] and in data set [3] were 10.3 µM and over 64 µM, respectively. In addition, the CC50 at 72 h in data set [2] was over 64 µM. Further, in data set [6], the selectivity ratio is over 6. Also, the CC50 at 120 h in data set [4] was over 64 µM.

With `Cc1ccc(-c2nn([C@@H]3O[C@H](CO)[C@@H](O)[C@H]3O)c3ncnc(N)c23)cc1`, the IC50 in data set [1] was 1.77 µM; in data set [3] it was over 64 µM. In addition, the CC50 at 72 h in data set [2] is over 64 µM. In addition, in data set [6], the selectivity ratio was over 36. Moreover, in data set [4], the CC50 at 120 h was over 64 µM.
